According to ChEMBL document CHEMBL4387724, “2-Pyridineformamide N(4)-ring incorporated thiosemicarbazones inhibit MCF-7 cells by inhibiting JNK pathway” (Bioorg Med Chem Lett, 2019):

Experiments:
[1] = tested on: A-431; test: Cytotoxicity against human A431 cells assessed as reduction in cell growth incubated for 72 hrs by MTT assay; assay type: functional, cell-based; details: A-431, 72 h
Procedure, shortened: (§1)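 Cells grown in DMEM with 10% FBS and penicillin-streptomycin at 37 °C, 5% CO2, seeded at 3000 cells/well and attached overnight. Screening series given at 1, 3, 10, 100 μM; follow-up agent at 100 nM–3 μM; both 72 h, with 0.1% DMSO vehicle. MTT (5 mg/mL stock) added for 3 h at 37 °C, formazan dissolved in DMSO, absorbance read at 570 nm. Viability expressed as % of DMSO-treated wells from replicates.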

[2] = tested on: A-375; test: Cytotoxicity against human A375 cells assessed as reduction in cell growth at 1 uM incubated for 72 hrs by MTT assay relative to control; assay type: functional; details: A-375, 72 h, read-out: GI; procedure, shortened: as §1
[3] = tested on: A-375; test: Cytotoxicity against human A375 cells assessed as reduction in cell growth at 10 uM incubated for 72 hrs by MTT assay relative to control; assay type: functional; details: A-375, 72 h, read-out: GI; procedure, shortened: as §1
[4] = tested on: A-431; test: Cytotoxicity against human A431 cells assessed as reduction in cell growth at 100 uM incubated for 72 hrs by MTT assay relative to control; assay type: functional; details: A-431, 72 h, read-out: GI; procedure, shortened: as §1
[5] = tested on: MCF7; test: Cytotoxicity against human MCF7 cells assessed as reduction in cell growth at 100 uM incubated for 72 hrs by MTT assay relative to control; assay type: functional; details: MCF7, 72 h, read-out: GI; procedure, shortened: as §1
[6] = tested on: A-375; test: Cytotoxicity against human A375 cells assessed as reduction in cell growth at 30 uM incubated for 72 hrs by MTT assay relative to control; assay type: functional; details: A-375, 72 h, read-out: GI
[7] = tested on: MCF7; test: Cytotoxicity against human MCF7 cells assessed as reduction in cell growth at 1 uM incubated for 72 hrs by MTT assay relative to control; assay type: functional; details: MCF7, 72 h, read-out: GI; procedure, shortened: as §1
[8] = tested on: A-431; test: Cytotoxicity against human A431 cells assessed as reduction in cell growth at 3 uM incubated for 72 hrs by MTT assay relative to control; assay type: functional; details: A-431, 72 h, read-out: GI; procedure, shortened: as §1
[9] = tested on: A-375; test: Cytotoxicity against human A375 cells assessed as reduction in cell growth incubated for 72 hrs by MTT assay; assay type: functional, cell-based; details: A-375, 72 h; procedure, shortened: as §1
[10] = tested on: HeLa; test: Cytotoxicity against human HeLa cells assessed as reduction in cell growth at 30 uM incubated for 72 hrs by MTT assay relative to control; assay type: functional; details: read-out: GI
[11] = tested on: MCF7; test: Cytotoxicity against human MCF7 cells assessed as reduction in cell growth incubated for 72 hrs by MTT assay; assay type: functional, cell-based; details: MCF7, 72 h; procedure, shortened: as §1
[12] = tested on: HeLa; test: Cytotoxicity against human HeLa cells assessed as reduction in cell growth at 10 uM incubated for 72 hrs by MTT assay relative to control; assay type: functional; details: read-out: GI; procedure, shortened: as §1
[13] = tested on: A-431; test: Cytotoxicity against human A431 cells assessed as reduction in cell growth at 30 uM incubated for 72 hrs by MTT assay relative to control; assay type: functional; details: A-431, 72 h, read-out: GI
[14] = tested on: HeLa; test: Cytotoxicity against human HeLa cells assessed as reduction in cell growth at 1 uM incubated for 72 hrs by MTT assay relative to control; assay type: functional; details: read-out: GI; procedure, shortened: as §1
[15] = tested on: MCF7; test: Cytotoxicity against human MCF7 cells assessed as reduction in cell growth at 30 uM incubated for 72 hrs by MTT assay relative to control; assay type: functional; details: MCF7, 72 h, read-out: GI
[16] = tested on: HeLa; test: Cytotoxicity against human HeLa cells assessed as reduction in cell growth incubated for 72 hrs by MTT assay; assay type: functional, cell-based; procedure, shortened: as §1
[17] = tested on: MCF7; test: Cytotoxicity against human MCF7 cells assessed as reduction in cell growth at 3 uM incubated for 72 hrs by MTT assay relative to control; assay type: functional; details: MCF7, 72 h, read-out: GI; procedure, shortened: as §1
[18] = tested on: A-375; test: Cytotoxicity against human A375 cells assessed as reduction in cell growth at 3 uM incubated for 72 hrs by MTT assay relative to control; assay type: functional; details: A-375, 72 h, read-out: GI; procedure, shortened: as §1
[19] = tested on: A-431; test: Cytotoxicity against human A431 cells assessed as reduction in cell growth at 1 uM incubated for 72 hrs by MTT assay relative to control; assay type: functional; details: A-431, 72 h, read-out: GI; procedure, shortened: as §1
[20] = tested on: HeLa; test: Cytotoxicity against human HeLa cells assessed as reduction in cell growth at 100 uM incubated for 72 hrs by MTT assay relative to control; assay type: functional; details: read-out: GI; procedure, shortened: as §1
[21] = tested on: HeLa; test: Cytotoxicity against human HeLa cells assessed as reduction in cell growth at 3 uM incubated for 72 hrs by MTT assay relative to control; assay type: functional; details: read-out: GI; procedure, shortened: as §1
[22] = tested on: A-431; test: Cytotoxicity against human A431 cells assessed as reduction in cell growth at 10 uM incubated for 72 hrs by MTT assay relative to control; assay type: functional; details: A-431, 72 h, read-out: GI; procedure, shortened: as §1
[23] = tested on: MCF7; test: Cytotoxicity against human MCF7 cells assessed as reduction in cell growth at 10 uM incubated for 72 hrs by MTT assay relative to control; assay type: functional; details: MCF7, 72 h, read-out: GI; procedure, shortened: as §1
[24] = tested on: A-375; test: Cytotoxicity against human A375 cells assessed as reduction in cell growth at 100 uM incubated for 72 hrs by MTT assay relative to control; assay type: functional; details: A-375, 72 h, read-out: GI; procedure, shortened: as §1

Row | SMILES | IC50 [1] [µM] | inhibition of growth at 1 µM [2] [%] | inhibition of growth at 10 µM [3] [%] | inhibition of growth at 100 µM [4] [%] | inhibition of growth at 100 µM [5] [%] | inhibition of growth at 30 µM [6] [%] | inhibition of growth at 1 µM [7] [%] | inhibition of growth at 3 µM [8] [%] | IC50 [9] [µM] | inhibition of growth at 30 µM [10] [%] | IC50 [11] [µM] | inhibition of growth at 10 µM [12] [%] | inhibition of growth at 30 µM [13] [%] | inhibition of growth at 1 µM [14] [%] | inhibition of growth at 30 µM [15] [%] | IC50 [16] [µM] | inhibition of growth at 3 µM [17] [%] | inhibition of growth at 3 µM [18] [%] | inhibition of growth at 1 µM [19] [%] | inhibition of growth at 100 µM [20] [%] | other results
1 | Cc1ccnc(/C(N)=N/NC(=S)N2CCOCC2)c1 | 6.8 | 43.2 | 86 | 82.8 | 12.8 | 87.4 | 1.22 | 35.5 | 1.6 | 45.2 | > 100 | 49.1 | 74.6 | 39.1 | 8.16 | 38.5 | 5.07 | 66.6 | 33.6 | 82.7 | inhibition of growth at 3 µM [21]: 44.7%; inhibition of growth at 10 µM [22]: 62%; inhibition of growth at 10 µM [23]: 6.86%; inhibition of growth at 100 µM [24]: 90.6%
2 | N/C(=N\NC(=S)N1CCCC1)c1ccccn1 | 1.7 | 65.7 | 83.9 | 83.8 | 74.9 | 86 | 45.9 | 70.9 | 0.6 | 84.5 | 3.6 | 63.5 | 85.2 | 24.7 | 54.6 | 6.2 | 49.8 | 80 | 39.8 | 89.1 | inhibition of growth at 3 µM [21]: 38.5%; inhibition of growth at 10 µM [22]: 77.2%; inhibition of growth at 10 µM [23]: 51.7%; inhibition of growth at 100 µM [24]: 87.8%
3 | N/C(=N\NC(=S)N1CCCCCC1)c1ccc(F)cn1 | 1 | 51.8 | 72.2 | 83.5 | 79 | 80 | 16.8 | 62.4 | 0.96 | 84.5 | 21.1 | 83.2 | 81.3 | 50 | 68.2 | 0.9 | 24.3 | 66.6 | 50.3 | 85.6 | inhibition of growth at 3 µM [21]: 65.1%; inhibition of growth at 10 µM [22]: 64.4%; inhibition of growth at 10 µM [23]: 26.8%; inhibition of growth at 100 µM [24]: 85.7%
4 | N/C(=N\NC(=S)N1CCCCC1)c1ccccn1 | 6.9 | 72.5 | 85.8 | 85.6 | 77.7 | 87 | 15.4 | 27 | 0.68 | 76.9 | 8.5 | 55.7 | 79.7 | 15.5 | 69.3 | 3.8 | 38.6 | 86.5 | 24.4 | 86 | inhibition of growth at 3 µM [21]: 49.2%; inhibition of growth at 10 µM [22]: 68.1%; inhibition of growth at 10 µM [23]: 53.1%; inhibition of growth at 100 µM [24]: 88.5%
